In test [1] the test system is Mycobacterium tuberculosis. The experiment in a line: Antimycobacterial activity against Mycobacterium bovis BCG carrying pMV261::ethA. The class given is functional. To be noted: Mycobacterium tuberculosis variant bovis BCG. In outline: (§1)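 MIC by agar method on 7H11 supplemented with OADC. M. bovis BCG carried empty pMV261, or pMV261 overexpressing EthA or EthR from the constitutive hsp60 promoter. Results reported as MIC ranges in µg/ml.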

In test [2] the test system is Mycobacterium tuberculosis. The experiment in a line: Antimycobacterial activity against Mycobacterium bovis BCG assessed as clolony forming unit at 313 ug/ml after 7 days in presence of dextrin. Type of test: functional, variant bovis BCG. An outline of the steps: (§2)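 M. bovis BCG exposed to agent, with or without sucrose or 2.5% dextran, in log-phase and stationary-phase cultures. Bactericidal activity read as viable count (log CFU/ml) at day 7 and day 21. Values given as means ± SD.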

The subject of test [3] is Mycobacterium tuberculosis. The experiment in a line: Antimycobacterial activity against Mycobacterium bovis BCG assessed as clolony forming unit at 313 ug/ml after 21 days in presence of sucrose. Type of test: functional, variant bovis BCG. In outline: as §2
Test [4] concerns Mycobacterium tuberculosis. The experiment in a line: Antimycobacterial activity against Mycobacterium bovis BCG assessed as clolony forming unit at 313 ug/ml after 21 days. The class given is functional, variant bovis BCG. In outline:
as §2

The test system of test [5] is Mycobacterium tuberculosis. The experiment in a line: Antimycobacterial activity against Mycobacterium bovis BCG assessed as clolony forming unit at 313 ug/ml after 7 days in presence of sucrose. The class given is functional, variant bovis BCG. An outline of the steps: as §2
Test [6] has as its system Mycobacterium tuberculosis. The experiment in a line: Antimycobacterial activity against Mycobacterium bovis BCG carrying pMV261. The class given is functional. The note with it: Mycobacterium tuberculosis variant bovis BCG. An outline of the steps:
as §1

In test [7] the test system is Mycobacterium tuberculosis. The experiment in a line: Antimycobacterial activity against Mycobacterium bovis BCG assessed as clolony forming unit at 313 ug/ml after 21 days in presence of destrin. The class given is functional, variant bovis BCG. An outline of the steps:
as §2

The subject of test [8] is Mycobacterium tuberculosis. The experiment in a line: Antimycobacterial activity against Mycobacterium bovis BCG assessed as clolony forming unit at 313 ug/ml after 7 days. Type of test: functional, variant bovis BCG. In outline: as §2
Test [9] has as its system Mycobacterium tuberculosis. The experiment in a line: Antimycobacterial activity against Mycobacterium bovis BCG carrying pMV261::ethR. The note with it: Mycobacterium tuberculosis variant bovis BCG. Type of test: functional. In outline: as §1
The test system of test [10] is Mycobacterium tuberculosis. The experiment in a line: Antimycobacterial activity against Mycobacterium bovis BCG assessed as clolony forming unit at 4 ug/ml after 21 days in presence of destrin. The class given is functional, variant bovis BCG. An outline of the steps:
as §2

The test system of test [11] is Mycobacterium tuberculosis. The experiment in a line: Antimycobacterial activity against Mycobacterium bovis BCG assessed as clolony forming unit at 4 ug/ml after 7 days in presence of sucrose. The class given is functional, variant bovis BCG. In outline: as §2
The subject of test [12] is Mycobacterium tuberculosis. The experiment in a line: Antimycobacterial activity against Mycobacterium bovis BCG assessed as clolony forming unit at 4 ug/ml after 21 days in presence of sucrose. The class given is functional, variant bovis BCG. An outline of the steps: as §2
Test [13] has as its system Mycobacterium tuberculosis. The experiment in a line: Antimycobacterial activity against Mycobacterium bovis BCG assessed as clolony forming unit at 4 ug/ml after 7 days. Type of test: functional, variant bovis BCG. In outline:
as §2

Test [14] relates to Mycobacterium tuberculosis. The experiment in a line: Antimycobacterial activity against Mycobacterium bovis BCG assessed as clolony forming unit at 4 ug/ml after 7 days in presence of dextrin. The class given is functional, variant bovis BCG. In outline:
as §2

The subject of test [15] is Mycobacterium tuberculosis. The experiment in a line: Antimycobacterial activity against Mycobacterium bovis BCG assessed as clolony forming unit at 4 ug/ml after 21 days. Type of test: functional, variant bovis BCG. In outline: as §2
Test [16] concerns Mycobacterium tuberculosis. The experiment in a line: Antimycobacterial activity against Mycobacterium bovis BCG assessed as clolony forming unit at 125 ug/ml after 7 days in presence of dextrin. The class given is functional, variant bovis BCG. In outline:
as §2

In test [17] the test system is Mycobacterium tuberculosis. The experiment in a line: Antimycobacterial activity against Mycobacterium bovis BCG assessed as clolony forming unit at 125 ug/ml after 21 days in presence of sucrose. Type of test: functional, variant bovis BCG. An outline of the steps:
as §2

Test [18] relates to Mycobacterium tuberculosis. The experiment in a line: Antimycobacterial activity against Mycobacterium bovis BCG assessed as clolony forming unit at 125 ug/ml after 21 days in presence of destrin. The class given is functional, variant bovis BCG. In outline: as §2
In test [19] the test system is Mycobacterium tuberculosis. The experiment in a line: Antimycobacterial activity against Mycobacterium bovis BCG assessed as clolony forming unit at 125 ug/ml after 7 days in presence of sucrose. The class given is functional, variant bovis BCG. An outline of the steps:
as §2

For test [20], the system named is Mycobacterium tuberculosis. The experiment in a line: Antimycobacterial activity against Mycobacterium bovis BCG assessed as clolony forming unit at 125 ug/ml after 7 days. The class given is functional, variant bovis BCG. An outline of the steps: as §2
The subject of test [21] is Mycobacterium tuberculosis. The experiment in a line: Antimycobacterial activity against Mycobacterium bovis BCG assessed as clolony forming unit at 125 ug/ml after 21 days. The class given is functional, variant bovis BCG. An outline of the steps: as §2

Molecules are shown by their SMILES. Values after ≈ are worked out from the molar mass of the structure shown.

The MIC is the lowest concentration that inhibits growth of the organism. Take `CC(=O)N[C@@H]1[C@@H](O)[C@H](O)[C@@H](CO)O[C@H]1SC(=S)N(C)C`: the MIC in test [1], in [6] and in test [9] was 10 µg/mL (≈ 30.8 µM) in each case. The log10CFU/ml is reported as 6.44 in test [2]; 5.78 in test [3]; 5.2 in [4]; 6.41 in [5]; 5.91 in test [7]; 5.91 in [8].
As to `N.S=C(S)N1CCCC1` [PYRROLIDINE DITHIOCARBAMIC ACID, AMMONIUM SALT], the log10CFU/ml in [10] is listed as 5.56; in test [11], 6.05; in test [12], 5.56; in test [13], 4.65; in test [14] it was 6.93; in [15], 4.41. For the same compound, the MIC in test [1] was 0.5 µg/mL; in [6], 0.5 µg/mL; in test [9] it was 0.25 µg/mL.
Consider `CC(=O)N[C@@H]1[C@@H](O)[C@H](O)[C@@H](CO)O[C@H]1SC(=S)N1CCCC1`, for which the log10CFU/ml worked out at 6.07 in test [16]; 5.76 in test [17]; 5.79 in [18]; 6.25 in test [19]; 4.55 in [20]; 4.43 in [21]. Also, the MIC in test [1], in [6] and in test [9] was 1 µg/mL (≈ 2.85 µM) each time.
Take `CCc1cc(C(N)=S)ccn1` [ETHIONAMIDE]: the MIC in [1] came out at 0.5 µg/mL (≈ 3.01 µM); in [6], 1 µg/mL (≈ 6.02 µM); in test [9] it was 10 µg/mL (≈ 60.2 µM).

Values taken from ChEMBL document CHEMBL1667806, “Synthesis and evaluation of anti-tubercular activity of new dithiocarbamate sugar derivatives” (2011).
